The record followed here is ChEMBL document CHEMBL2331096, “Montmorillonite K-10 catalyzed green synthesis of 2,6-unsubstituted dihydropyridines as potential inhibitors of PDE4” (Eur J Med Chem, 2013).

What is called IC50 is the point on the concentration scale where inhibition reaches its midpoint. By inhibition is commonly meant the change of the read-out against control, counted positive when it falls.

Each structure is given as a SMILES string.

T1 sequence (Q07343 whole entry): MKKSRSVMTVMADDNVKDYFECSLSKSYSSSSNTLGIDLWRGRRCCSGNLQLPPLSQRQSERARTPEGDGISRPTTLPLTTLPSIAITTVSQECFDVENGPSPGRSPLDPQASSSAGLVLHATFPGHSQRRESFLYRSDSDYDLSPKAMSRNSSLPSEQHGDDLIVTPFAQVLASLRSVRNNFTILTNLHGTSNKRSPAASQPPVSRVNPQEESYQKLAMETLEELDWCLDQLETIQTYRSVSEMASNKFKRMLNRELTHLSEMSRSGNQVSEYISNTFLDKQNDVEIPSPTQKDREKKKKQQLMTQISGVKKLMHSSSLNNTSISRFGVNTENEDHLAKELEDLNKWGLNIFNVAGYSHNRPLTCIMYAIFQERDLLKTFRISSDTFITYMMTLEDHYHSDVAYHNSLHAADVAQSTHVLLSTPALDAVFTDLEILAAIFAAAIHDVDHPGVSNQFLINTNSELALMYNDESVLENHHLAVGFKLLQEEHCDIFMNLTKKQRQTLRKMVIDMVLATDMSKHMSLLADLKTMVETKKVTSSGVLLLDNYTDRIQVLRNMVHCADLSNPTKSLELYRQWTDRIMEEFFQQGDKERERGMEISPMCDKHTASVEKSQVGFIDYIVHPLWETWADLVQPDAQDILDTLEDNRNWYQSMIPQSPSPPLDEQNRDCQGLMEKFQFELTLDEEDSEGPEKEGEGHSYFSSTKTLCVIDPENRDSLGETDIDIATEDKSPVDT

One experiment addresses T1, 3',5'-cyclic-AMP phosphodiesterase 4B (Homo sapiens, UniProt Q07343). In words: Inhibition of recombinant His-tagged PDE4B (unknown origin) expressed in Sf9 cells using cAMP as substrate incubated for 15 mins prior to substrate addition measured after 1 hr by luminescence-based assay. Put shortly:
(§1)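 His-tagged PDE4B made in baculovirus-infected Sf9 cells (lysed 48 h post-infection) and purified on Ni-NTA with imidazole elution. Enzyme (10 ng) pre-incubated 15 min with compound or DMSO vehicle, then 1 h with cAMP substrate; reaction stopped, detection reagent added for 10 min in dark, luminescence (RLU) read. Percent inhibition calculated from RLU relative to vehicle control.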
As to `CCOC(=O)C1=CN(c2ccccc2OC)C=C(C(=O)OCC)C1c1ccc(Br)cc1`, the IC50 is > 5 µM and the inhibition entry is “Dose-dependent effect”.

For another experiment, the target named is T1, 3',5'-cyclic-AMP phosphodiesterase 4B. Briefly: Inhibition of recombinant His-tagged PDE4B (unknown origin) expressed in Sf9 cells using cAMP as substrate at 30 uM incubated for 15 mins prior to substrate addition measured after 1 hr by luminescence-based assay. Put shortly: as §1
As to `CCOC(=O)C1=CN(c2ccccc2OC)C=C(C(=O)OCC)C1c1ccc(F)cc1`, the inhibition came out at 33.4%.

On to `CCOC(=O)C1=CN(c2ccc(OC)cc2)C=C(C(=O)OCC)C1c1ccc(Br)cc1`, for which the inhibition was 35.1%.

With `CCOC(=O)C1=CN(c2ccc(OC)cc2OC)C=C(C(=O)OCC)C1c1ccc(F)c(F)c1`, the inhibition worked out at 69.2%.

Turning to `CCOC(=O)C1=CN(c2ccc(OC)cc2)C=C(C(=O)OCC)C1c1ccccc1`, the inhibition came out at 39.3%.

As to `CCOC(=O)C1=CN(c2ccc(OC)cc2)C=C(C(=O)OCC)C1c1ccc(F)cc1`, the inhibition was 40.2%.

For `CCOC(=O)C1=CN(c2ccccc2OC)C=C(C(=O)OCC)C1c1cccc(Cl)c1`, the inhibition is 30.4%.

For the compound `CCOC(=O)C1=CN(c2ccccc2OC)C=C(C(=O)OCC)C1c1ccc(Br)cc1`, the inhibition was 78.4%.

Turning to `CCOC(=O)C1=CN(c2ccc(OC)cc2)C=C(C(=O)OCC)C1c1cccc(Br)c1`, the inhibition came out at 42%.

With `CCOC(=O)C1=CN(c2ccccc2OC)C=C(C(=O)OCC)C1c1cccc(Br)c1`, the inhibition stood at 37.3%.

For the compound `CCOC(=O)C1=CN(c2ccccc2OC)C=C(C(=O)OCC)C1c1ccc(OC)cc1`, the inhibition was 59.2%.

On to `CCOC(=O)C1=CN(c2ccccc2OC)C=C(C(=O)OCC)C1c1ccc(F)c(F)c1`, for which the inhibition came to 46%.

As to `CCOC(=O)C1=CN(c2ccccc2OC)C=C(C(=O)OCC)C1c1ccccc1`, the inhibition was determined as 29.9%.

As to `CCOC(=O)C1=CN(c2ccc(OC)cc2)C=C(C(=O)OCC)C1c1ccc(F)c(F)c1`, the inhibition was determined as 78.7%.

For `CCOC(=O)C1=CN(c2cccc(Cl)c2)C=C(C(=O)OCC)C1c1ccc(F)cc1`, the inhibition was 44.2%.
